From ChEMBL document CHEMBL1777774, “A novel, broad-spectrum antitumor compound containing the 1-hydroxycyclohexa-2,5-dien-4-one group: the disclosure of a new antitumor pharmacophore in protoapigenone 1” (Bioorg Med Chem Lett, 2011)

What was measured:
PC-3 = assay: Antitumor activity against human PC3 cells assessed as cell proliferation after 24 hrs by MTT assay; type: functional, cell-based; conditions: PC-3, 24 h
Procedure, shortened: (§1)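 Cells seeded at 2000 per well in 96-well plates and allowed to adhere. Compounds in DMSO, diluted in culture medium, added at 0.1–100 μM (eight wells per concentration) for 24 h. DMSO vehicle control. MTT 0.5 mg/mL (in PBS) for 4 h, then medium removed and DMSO added, absorbance read at 570 nm. IC50 from concentration vs percent absorbance plot. Mean ± SD, n = 4.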

Mus musculus [1] = assay: Toxicity in […] H22 tumor-nearing ICR mouse assessed as thymus index at 10 mg/kg, ip for 7 days measured on day 9 relative to control; type: organism-based; set-up: dose 10 mg/kg, route intraperitoneal; conditions: in vivo, 168 h
Procedure, shortened: (§2)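 H22-bearing ICR mice (10 per group, plus a saline-injected normal group) dosed ip at 10 mg/kg/day in 10% ethanol for 7 days from day 2. Vehicle given to controls. On day 9 blood was taken for WBC count, and body weight, thymus and spleen were weighed. Thymus or spleen index = organ weight (mg)/body weight (g).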

HEK293 = assay: Cytotoxicity against human HEK293 cells assessed as cell proliferation after 24 hrs by MTT assay; type: cell-based; conditions: HEK293, 24 h; procedure, shortened: as §1
U-266 = assay: Antitumor activity against human U266 cells assessed as cell proliferation after 24 hrs by MTT assay; type: functional, cell-based; conditions: U-266, 24 h; procedure, shortened: as §1
H22 = assay: Antitumor activity against mouse H22 tumor-nearing ICR mouse assessed as inhibition of tumor growth at 10 mg/kg, ip for 7 days measured on day 9; type: functional; conditions: route intraperitoneal
Procedure, shortened: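 ICR mice given H22 ascites cells from serial passage, 0.2 ml of 1×10^7 cells/ml injected subcutaneously into right flank, 10 mice per group. From day 2, 10 mg/kg/day ip in 10% ethanol (10 ml/kg) for 7 days. Cyclophosphamide 10 mg/kg as reference, vehicle-treated tumor model group. Killed day 9, tumors weighed. Inhibition = (model − treated tumor weight)/model weight × 100%.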

Mus musculus [2] = assay: Toxicity in […] H22 tumor-nearing ICR mouse assessed as decrease in ratio of granulocytic and erythroid cell system at 10 mg/kg, ip for 7 days measured on day 9; type: organism-based, Erythrocyte; set-up: dose 10 mg/kg, route intraperitoneal; scale not given: the % may be the effect or the level left; conditions: in vivo, 168 h
Procedure, shortened: (§3)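 H22-bearing ICR mice dosed ip 10 mg/kg/day in 10% ethanol for 7 days from day 2, with vehicle controls. Killed day 9 and femoral marrow flushed. Nucleated cells counted with a Coulter Counter. Granulocytic and erythroid cells per femur counted on May-Grünwald-Giemsa-stained marrow smears.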

HepG2 = assay: Antitumor activity against human HepG2 cells assessed as cell proliferation after 24 hrs by MTT assay; type: functional, cell-based; conditions: HepG2, 24 h; procedure, shortened: as §1
Mus musculus [3] = assay: Toxicity in […] H22 tumor-nearing ICR mouse assessed as decrease in total nucleated bone marrow cells at 10 mg/kg, ip for 7 days measured on day 9; type: organism-based; set-up: dose 10 mg/kg, route intraperitoneal; scale not given: the % may be the effect or the level left; conditions: in vivo, 168 h; procedure, shortened: as §3
Mus musculus [4] = assay: Toxicity in […] H22 tumor-nearing ICR mouse assessed as body weight at 10 mg/kg, ip for 7 days measured on day 9 relative to control; type: organism-based; set-up: dose 10 mg/kg, route intraperitoneal; conditions: in vivo, 168 h; procedure, shortened: as §2
PBMC = assay: Cytotoxicity against human PBMC assessed as cell proliferation after 24 hrs by MTT assay; type: cell-based; procedure, shortened: as §1
Mus musculus [5] = assay: Toxicity in […] H22 tumor-nearing ICR mouse assessed as white blood cell count at 10 mg/kg, ip for 7 days measured on day 9 relative to control; type: organism-based; set-up: dose 10 mg/kg, route intraperitoneal; conditions: in vivo, 168 h; procedure, shortened: as §2
MCF7 = assay: Antitumor activity against human MCF7 cells assessed as cell proliferation after 24 hrs by MTT assay; type: functional, cell-based; conditions: MCF7, 24 h; procedure, shortened: as §1
RPMI-8226 = assay: Antitumor activity against human RPMI8226 cells assessed as cell proliferation after 24 hrs by MTT assay; type: functional, cell-based; conditions: RPMI-8226, 24 h; procedure, shortened: as §1
MDA-MB-231 = assay: Antitumor activity against human MDA-MB-231 cells assessed as cell proliferation after 24 hrs by MTT assay; type: functional, cell-based; conditions: MDA-MB-231, 24 h; procedure, shortened: as §1
PANC-1 = assay: Antitumor activity against human PANC1 cells assessed as cell proliferation after 24 hrs by MTT assay; type: functional, cell-based; conditions: PANC-1, 24 h; procedure, shortened: as §1
Mus musculus [6] = assay: Toxicity in […] H22 tumor-nearing ICR mouse assessed as spleen index at 10 mg/kg, ip for 7 days measured on day 9 relative to control; type: organism-based; set-up: dose 10 mg/kg, route intraperitoneal; conditions: in vivo, 168 h; procedure, shortened: as §2
SK-OV-3 = assay: Antitumor activity against human SKOV3 cells assessed as cell proliferation after 24 hrs by MTT assay; type: functional, cell-based; conditions: SK-OV-3, 24 h; procedure, shortened: as §1

IC50 (PC-3) [µM] | IC50 (HepG2) [µM] | IC50 (MCF7) [µM] | IC50 (RPMI-8226) [µM] | IC50 (MDA-MB-231) [nM] | IC50 (PANC-1) [µM] | IC50 (SK-OV-3) [nM] | SMILES | Activity (Mus musculus [1]) | IC50 (HEK293) [µM] | IC50 (U-266) [µM] | inhibition in vivo at 10 mg/kg (H22) [%] | Activity (Mus musculus [2]) | Activity (Mus musculus [3]) | Activity (Mus musculus [4]) | IC50 (PBMC) [µM] | Activity (Mus musculus [5]) | Activity (Mus musculus [6])
3.43 | 1.76 | 0.71 | 13.5 | 380 | 3.08 | 640 | O=C1C=CC(O)(c2cc(=O)cco2)C=C1 | Non-toxic | 30 | 9.44 | 34.1 | Non-toxic | Non-toxic | Non-toxic | 49.3 | Non-toxic | Non-toxic
 |  |  |  |  |  |  | O=P1(N(CCCl)CCCl)NCCCO1 (stereo not given) [CYCLOPHOSPHAMIDE ANHYDROUS] |  |  |  | 41.7 |  |  |  |  |  | 
6.13 | 7.77 | 5.5 | 3.93 | 1700 | 22.1 | 710 | O=C1C=CC(O)(c2cc(=O)c3c(O)cc(O)cc3o2)C=C1 [PROTOAPIGENONE] | Non-toxic | 6.79 | 7.66 | < 5 | 36.9% | 51.52% | Non-toxic | 8.11 | Non-toxic | Non-toxic
